# Measurements published in ChEMBL document CHEMBL1240449, “Tricyclononene carboxamide derivatives as novel anti-HIV-1 agents” (Eur J Med Chem, 2010).
# What was measured:
# [1] = Selectivity index, CC50 for human CEMx174 5.25M7 cells to IC50 for R5 tropic HIV1 BaL; assay type: functional
# How it was run: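 Ratio of CC50 (XTT, CEMx174 5.25M7 cells, 4 days) to IC50 (HIV-1 Bal luciferase infection assay, day 3) in the same cell line.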
# [2] = Cytotoxicity against human CEMx174 5.25M7 cells after 4 days by XTT assay; assay type: cell-based
# How it was run: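 Graded compound concentrations added to an equal volume of CEMx174 5.25M7 cells (5 × 10⁵/mL) and incubated 4 days at 37 °C. XTT (1 mg/mL) containing 0.02 mM PMS was added and absorbance read at 450 nm after 4 h. CC50 by CalcuSyn.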
# [3] = system: Human immunodeficiency virus 1; experiment: Antiviral activity against R5 tropic HIV1 BaL infected in human CEMx174 5.25M7 cells after 3 days by luciferase assay; assay type: functional, organism-based; conditions: Human immunodeficiency virus 1, BaL, CEMx174 5.25M7, 72 h
# How it was run: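 Compound at graded concentrations, in triplicate, preincubated with an equal volume of HIV-1 Bal (MOI 0.01) at 37 °C for 30 min. CEMx174 5.25M7 cells (5 × 10⁵/mL; CD4+, CXCR4+, CCR5+) were then added. After overnight culture the medium was replaced. On day 3 the cells were lysed and luciferase activity read. IC50 from percent inhibition by CalcuSyn.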
# [4] = biological target: Human immunodeficiency virus type 1 integrase (Human immunodeficiency virus 1, UniProt Q7ZJM1); experiment: Inhibition of HIV1 integrase after 1 hr
# How it was run: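 Integrase (F185K/C280S IN1-288, expressed in E. coli) assayed in wells coated with a donor DNA duplex substrate. Final read-out by alkaline phosphatase at 405 nm, after PBS-Tween washes and 1% BSA at 37 °C for 40 min. ABPS included as control. IC50 by CalcuSyn.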
# [5] = biological target: Human immunodeficiency virus type 1 reverse transcriptase (Human immunodeficiency virus 1, UniProt Q72547); experiment: Inhibition of HIV1 reverse transcriptase after 1 hr by ELISA
# Protease = Protease (Human immunodeficiency virus 1, UniProt Q9YQ12); experiment: Inhibition of HIV1 recombinant protease
# How it was run: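 Recombinant HIV-1 protease, purified, in 0.1 mol/L sodium acetate pH 5.0 with 0.9 mol/L NaCl, 1 mmol/L DTT, 1 mmol/L EDTA and a fluorescent peptide substrate. Graded compound concentrations were preincubated in this buffer for 20 min at 37 °C, then enzyme was added to start the reaction. Percent inhibition and IC50 were calculated.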
# Human immunodeficiency virus type 1 integrase, sequence (Q7ZJM1 whole entry): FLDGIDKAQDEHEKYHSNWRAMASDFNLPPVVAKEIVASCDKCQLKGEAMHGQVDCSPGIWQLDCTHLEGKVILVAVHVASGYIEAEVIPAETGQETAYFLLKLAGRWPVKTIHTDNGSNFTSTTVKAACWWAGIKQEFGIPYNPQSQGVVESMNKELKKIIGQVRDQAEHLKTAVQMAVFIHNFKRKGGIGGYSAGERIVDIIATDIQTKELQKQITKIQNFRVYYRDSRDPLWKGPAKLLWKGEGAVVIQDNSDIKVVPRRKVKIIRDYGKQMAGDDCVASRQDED
# Protease, sequence (Q9YQ12 whole entry): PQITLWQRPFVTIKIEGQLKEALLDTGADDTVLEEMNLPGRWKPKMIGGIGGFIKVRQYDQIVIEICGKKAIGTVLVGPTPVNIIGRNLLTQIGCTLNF
Structure (SMILES),IC50 ([3]; read-out: IC50),IC50 ([3]; read-out: pIC50 (converted)),IC50 [4],IC50 [5],IC50 (Protease),Selectivity Index [1],CC50 at 96 h [2]
CN(CCCN1C(=O)C2C3C=CC(C4CC34)C2C1=O)Cc1ccccc1 (stereo not drawn),30.4 µM,30.4 µM,–,–,–,2.76,84 µM
O=C1C2C3C=CC(C4CC34)C2C(=O)N1CCC(=O)n1cnc2ccccc21 (stereo not drawn),> 221 µM,–,–,–,–,–,> 221 µM
O=C(N[C@H](C(=O)NN1C(=O)C2C3C=CC(C4CC34)C2C1=O)c1ccccc1)c1ccccc1 (stereo partly drawn),155 µM,155 µM,–,–,–,>1.17,> 181 µM
O=C(NN1C(=O)[C@@H]2C3C=CC(C4CC43)[C@@H]2C1=O)c1ccc(CN(Cc2ccccc2)c2ccccc2)cc1 (stereo partly drawn),17.1 µM,17.1 µM,–,–,–,1.51,25.5 µM
Cc1ccc(-c2ccc3c(c2)C=C(C(=O)Nc2ccc(C[N+](C)(C)C4CCOCC4)cc2)CCC3)cc1.[Cl-],0.05 µM,–,–,–,–,157.6,7.88 µM
Cc1cccc(C)c1C(=O)N1CCC(C(=O)NN2C(=O)C3C4C=CC(C5CC45)C3C2=O)CC1 (stereo not drawn),> 118 µM,–,–,–,–,–,> 118 µM
Cc1nnc(C(C)C)n1-c1ccc(C(=O)NN2C(=O)C3C4C=CC(C5CC45)C3C2=O)cc1 (stereo not drawn),> 185 µM,–,–,–,–,–,> 185 µM
O=C(N[C@@H](Cc1ccccc1)C(=O)NN1C(=O)C2C3C=CC(C4CC34)C2C1=O)c1ccccc1 (stereo partly drawn),89.4 µM,89.3 µM,–,–,–,–,–

# Continued, in another order:
IC50 ([3]; read-out: IC50),IC50 ([3]; read-out: pIC50 (converted)),IC50 [4],IC50 [5],IC50 (Protease),Structure (SMILES),Selectivity Index [1],CC50 at 96 h [2]
5.7 µM,5.7 µM,–,–,–,O=C(Nc1ccccc1)c1ccc(CN2C(=O)C3C4C=CC(C5CC45)C3C2=O)cc1 (stereo not drawn),7.72,44 µM
7.8 µM,7.8 µM,–,–,–,Cc1ccc(C)n1-c1ccc(C(=O)NN2C(=O)C3C4C=CC(C5CC45)C3C2=O)cc1 (stereo not drawn),0.45,3.54 µM
82.8 µM,82.8 µM,–,–,–,CN1CCN(Cc2ccc(C(=O)NN3C(=O)[C@@H]4C5C=CC(C6CC65)[C@@H]4C3=O)cc2)CC1 (stereo partly drawn),–,–
1.68 µM,1.68 µM,–,–,–,Cc1nc2ccccc2n1Cc1ccc(C(=O)NN2C(=O)[C@@H]3C4C=CC(C5CC54)[C@@H]3C2=O)cc1 (stereo partly drawn),0.61,1.02 µM
31.4 µM,31.5 µM,–,–,–,O=C(NN1C(=O)[C@@H]2C3C=CC(C4CC43)[C@@H]2C1=O)c1ccc(COc2ccc(F)cc2)cc1 (stereo partly drawn),0.94,29.7 µM
57.2 µM,57.1 µM,–,–,–,CCN(Cc1ccc(C(=O)NN2C(=O)[C@@H]3C4C=CC(C5CC54)[C@@H]3C2=O)cc1)c1ccccc1 (stereo partly drawn),1,57 µM
0.41 µM,0.41 µM,> 228 µM,> 457 µM,> 114 µM,O=C(NN1C(=O)[C@@H]2C3C=CC(C4CC43)[C@@H]2C1=O)c1ccc(Cn2cnc3ccccc32)cc1 (stereo partly drawn),291.68,120 µM
13.2 µM,13.2 µM,–,–,–,CC(C)CN(Cc1ccc(C(=O)NN2C(=O)[C@@H]3C4C=CC(C5CC54)[C@@H]3C2=O)cc1)c1ccccc1 (stereo partly drawn),2.48,32.7 µM
> 165 µM,–,–,–,–,O=C(NN1C(=O)[C@@H]2C3C=CC(C4CC43)[C@@H]2C1=O)c1ccc(CN2CCN(c3ccncc3)C2=O)cc1 (stereo partly drawn),–,> 165 µM
13.3 µM,13.2 µM,–,–,–,O=C(NN1C(=O)[C@@H]2C3C=CC(C4CC43)[C@@H]2C1=O)c1ccc(CNc2cccc(Cl)c2)cc1 (stereo partly drawn),2.01,27.8 µM
> 200 µM,–,–,–,–,O=C(NN1C(=O)[C@@H]2[C@@H]3C=C[C@@H]([C@H]4C[C@@H]34)[C@@H]2C1=O)c1ccc(C(F)(F)F)cc1 [TECOVIRIMAT],–,–
